According to ChEMBL document CHEMBL4229493, “Synthesis and anticancer activity studies of indolylisoxazoline analogues” (Bioorg Med Chem Lett, 2018):
Activity calls are given as the source filed them. No cut-off for these calls is given here.

How the values were obtained:
Format in all cases: functional, cell-based
LNCaP C4-2 [1] = assay: Growth inhibition of human C4-2 cells after 48 hrs by MTT assay; conditions: LNCaP C4-2, 48 h
BXPC-3 = assay: Growth inhibition of human BxPC3 cells after 48 hrs by MTT assay; conditions: BXPC-3, 48 h
PC-3 = assay: Growth inhibition of human PC3 cells after 48 hrs by MTT assay; conditions: PC-3, 48 h
HEK293 = assay: Growth inhibition of HEK293 cells after 48 hrs by MTT assay; conditions: Homo sapiens, HEK293, 48 h
MDA-MB-231 = assay: Growth inhibition of human MDA-MB-231 cells after 48 hrs by MTT assay; conditions: MDA-MB-231, 48 h
CWR22R = assay: Growth inhibition of human 22Rv1 cells after 48 hrs by MTT assay; conditions: 22Rv1, 48 h
NCI-H460 = assay: Antiproliferative activity against human NCI-H460 cells
LNCaP C4-2 [2] = assay: Induction of ROS generation in human C4-2 cells at 10 uM after 48 hrs by H2-DCF-DA staining based inverted fluorescent microscopic method
Summary of the method: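 C4-2 cells left untreated or exposed 48 h to compound at 10 μM. H2O2 (10 μM) was the positive control. Intracellular ROS was stained with DCFDA and fluorescence quantified.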

LNCaP C4-2 [3] = assay: Induction of apoptosis in human C4-2 cells assessed as PARP cleavage at 2.5 uM after 48 hrs by Western blot analysis
LNCaP C4-2 [4] = assay: Induction of apoptosis in human C4-2 cells assessed as DNA fragmentation by measuring DNA ladder formation at 10 uM after 48 hrs by agarose gel electrophoresis method
LNCaP C4-2 [5] = assay: Induction of apoptosis in human C4-2 cells assessed as nuclear fragmentation at 2.5 uM after 48 hrs by acridine orange/ethidium bromide staining based inverted fluorescent microscopic method
Summary of the method: (§1)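 C4-2 cells were incubated 48 h with compound, alongside untreated controls. They were then stained with acridine orange (live and dead cells) and ethidium bromide (dead cells only). Nuclear morphology was scored for red fragmented nuclei as apoptosis versus necrosis.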

LNCaP C4-2 [6] = assay: Antimigratory activity against human C4-2 cells at 10 uM after 12 to 48 hrs by wound healing assay
Summary of the method: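 A scratch was made in a C4-2 monolayer. Cells were incubated further for 12, 24 and 48 h, then fixed and imaged to follow migration into the wound.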

Prostatic carcinoma cell = assay: Cytotoxicity against human prostate cancer cells
LNCaP C4-2 [7] = assay: Induction of apoptosis in human C4-2 cells assessed as PARP cleavage at 3.5 uM after 48 hrs by Western blot analysis
LNCaP C4-2 [8] = assay: Induction of apoptosis in human C4-2 cells assessed as nuclear fragmentation at 3.5 uM after 48 hrs by acridine orange/ethidium bromide staining based inverted fluorescent microscopic method; summary of the method: as §1

Structure (SMILES) | IC50 (LNCaP C4-2 [1]) [µM] | IC50 (BXPC-3) [µM] | IC50 (PC-3) [µM] | IC50 (HEK293) [µM] | IC50 (MDA-MB-231) [µM] | IC50 (CWR22R) [µM] | IC50 (NCI-H460) [nM] | Activity (LNCaP C4-2 [2]) | Activity (LNCaP C4-2 [3]) | Activity (LNCaP C4-2 [4]) | Activity (LNCaP C4-2 [5]) | Activity (LNCaP C4-2 [6]) | IC50 (Prostatic carcinoma cell) [nM] | Activity (LNCaP C4-2 [7]) | Activity (LNCaP C4-2 [8])
COc1cccc2c1C(=O)c1c(O)c3c(c(O)c1C2=O)C[C@@](O)(C(=O)CO)C[C@@H]3O[C@H]1C[C@H](N)[C@H](O)[C@H](C)O1 [DOXORUBICIN] | 3.25 | 9.12 | 9.58 | 3.9 | – | – | – | – | – | – | – | – | – | – | –
Cc1[nH]c2ccccc2c1C1CC(c2ccncc2)=NO1 (stereo not given) | 45.1 | 95.5 | 21.2 | > 100 | 26.6 | 17.3 | – | – | – | – | – | – | – | – | –
COc1cc(-c2cnc(-c3ccc4c(ccn4C)c3)o2)cc(OC)c1OC | – | – | – | – | – | – | 6.2 | – | – | – | – | – | – | – | –
Fc1ccc2c(C3CC(c4ccncc4)=NO3)c[nH]c2c1 (stereo not given) | 8 | 9.5 | 12.9 | 9.5 | 5 | 3.66 | – | – | – | – | – | – | – | – | –
COc1ccc(C2=NOC(c3c[nH]c4ccccc34)C2)cc1OC (stereo not given) | 65.5 | > 100 | 70.1 | > 100 | > 100 | 16.7 | – | – | – | – | – | – | – | – | –
COc1ccc2c(C3CC(c4ccncc4)=NO3)cn(Cc3ccc(Cl)cc3)c2c1 (stereo not given) | > 100 | > 100 | 95.1 | 37.2 | > 100 | 17.3 | – | – | – | – | – | – | – | – | –
OO | – | – | – | – | – | – | – | Active | – | – | – | – | – | – | –
Cc1c(C2CC(c3ccncc3)=NO2)c2ccccc2n1Cc1ccc(Cl)cc1 (stereo not given) | 2.5 | 13.5 | 11.2 | 2.5 | 6.66 | 8.33 | – | inactive | Active | Active | Active | Active | – | – | –
c1ccc2c(C3CC(c4ccc5c(c4)OCO5)=NO3)c[nH]c2c1 (stereo not given) | 15.8 | 27 | > 100 | > 100 | 26.6 | > 100 | – | – | – | – | – | – | – | – | –
COc1ccc2[nH]cc(C3CC(c4cc(OC)c(OC)c(OC)c4)=NO3)c2c1 (stereo not given) | 71.2 | > 100 | 42.6 | 45.4 | 26 | 11.3 | – | – | – | – | – | – | – | – | –
Clc1ccc(Cn2cc(C3CC(c4ccncc4)=NO3)c3ccccc32)cc1 (stereo not given) | 11.4 | > 100 | 25.7 | 10.2 | 13.7 | 9.6 | – | – | – | – | – | – | – | – | –
c1ccc2c(C3CC(c4ccncc4)=NO3)c[nH]c2c1 (stereo not given) | 12.8 | 30.5 | > 100 | > 100 | 19.7 | > 100 | – | – | – | – | – | – | – | – | –
COc1cc(-c2nnc(-c3cn(C)c4ccccc34)[nH]2)cc(OC)c1OC | – | – | – | – | – | – | – | – | – | – | – | – | 800 | – | –
COc1ccc2c(c1)c(C1CC(c3ccncc3)=NO1)cn2Cc1ccc(Cl)cc1 (stereo not given) | > 100 | > 100 | 55.2 | 14.2 | 26 | 10.6 | – | – | – | – | – | – | – | – | –
COc1ccc2[nH]cc(C3CC(c4ccncc4)=NO3)c2c1 (stereo not given) | > 100 | 68.5 | > 100 | > 100 | > 100 | 35.5 | – | – | – | – | – | – | – | – | –
COc1ccc2c(C3CC(c4ccncc4)=NO3)c[nH]c2c1 (stereo not given) | 3.5 | 9.5 | 10.5 | 4.16 | 7.38 | 16.3 | – | inactive | – | Active | – | Active | – | Active | Active
COc1cc(C2=NOC(c3c[nH]c4ccccc34)C2)cc(OC)c1OC (stereo not given) | 5 | 13.5 | 15.5 | 5 | 11.7 | 4.51 | – | – | – | – | – | – | – | – | –
